# Reference: ChEMBL document CHEMBL4007420, “Structural Optimization and Pharmacological Evaluation of Inhibitors Targeting Dual-Specificity Tyrosine Phosphorylation-Regulated Kinases (DYRK) and CDC-like kinases (CLK) in Glioblastoma” (J Med Chem, 2017)
# The source made the active and inactive calls. No cut-off for these calls is given here.
# How the values were obtained:
# [1] = Antimigratory activity in patient-derived RN1 cells assessed as velocity of migration at 5 uM measured up to 20 hrs by wound scratch assay (reference value: 937 to 1174 micrometer/hr); format: functional, Homo sapiens
# Outline: (§1)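 Wound-healing migration assay: cell movement across the wound is measured as velocity (µm/h). Compounds were tested at 0, 1.0, 5.0 and 10.0 µM. Values are mean ± SEM of 3 independent experiments.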
# U-251 [2] = assay: Antiinvasive activity in human U251 cells measured up to 20 hrs by matrigel assay; format: functional, cell-based
# [3] = Antimigratory activity in patient-derived RN1 cells at 5 uM measured up to 20 hrs by wound scratch assay; format: functional; conditions: Homo sapiens, RN1, 20 h; outline: as §1
# U-251 [4] = assay: Cytotoxicity against human U251 cells assessed as reduction in cell viability after 3 days by Alamar blue assay; format: functional, cell-based; conditions: U-251, 72 h
# U-251 [5] = assay: Anticlonogenic activity against human U251 cells after 10 to 12 days by toluidine blue staining based assay; format: functional, cell-based
# Outline: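 Cells were exposed to compound for 10 days, then colonies were fixed, stained with Toluidine Blue and counted. […] Values are mean ± SEM of 3 independent experiments, each in duplicate, with one-way ANOVA and Dunnett's test against vehicle.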
# [6] = molecular target: Mitogen-activated protein kinase 14 (Homo sapiens) (UniProt Q16539); assay: Stabilization of MAPK p38alpha in human U251 cell lysate at 10 uM preincubated for 1 hr followed by incubation at 40 to 70 degreeC for 3 mins by cellular thermal shift assay
# Sequence of Mitogen-activated protein kinase 14 (Homo sapiens) (Q16539 whole entry): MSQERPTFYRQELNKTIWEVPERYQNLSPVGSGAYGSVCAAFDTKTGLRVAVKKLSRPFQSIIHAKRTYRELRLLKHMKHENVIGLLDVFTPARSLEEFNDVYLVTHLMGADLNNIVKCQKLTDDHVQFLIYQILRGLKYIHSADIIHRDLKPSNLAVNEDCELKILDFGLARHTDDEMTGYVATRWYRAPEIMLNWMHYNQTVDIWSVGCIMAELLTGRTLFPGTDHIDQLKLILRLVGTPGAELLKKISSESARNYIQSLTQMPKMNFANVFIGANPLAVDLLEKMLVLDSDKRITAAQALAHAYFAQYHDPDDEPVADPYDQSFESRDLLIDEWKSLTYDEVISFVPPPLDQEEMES
# U-251 [7] = assay: Antiinvasive activity in human U251 cells assessed as velocity of invasion at 1 uM measured up to 20 hrs by matrigel assay (reference value: 1151 to 1710 micrometer/hr); format: functional
# A 172 [8] = assay: Antimigratory activity in human A172 cells assessed as velocity of migration at 5 uM measured up to 20 hrs by wound scratch assay (reference value: 2650 to 3123 micrometer/hr); format: functional; outline: as §1
# [9] = Cytotoxicity against patient-derived SJH1 cells assessed as reduction in cell viability after 3 days by Alamar blue assay; format: functional, cell-based; conditions: Homo sapiens, SJH1, 72 h
# Outline: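 The patient-derived glioblastoma lines were grown as stem cells under defined conditions to keep the phenotype and genotype of the resected tumours. Viability after treatment was read with Alamar blue.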
# A 172 [10] = assay: Antiinvasive activity in human A172 cells assessed as velocity of invasion at 10 uM measured up to 20 hrs by matrigel assay (reference value: 2659 to 3047 micrometer/hr); format: functional
# [11] = molecular target: Dual specificity tyrosine-phosphorylation-regulated kinase 1A (Homo sapiens, UniProt Q13627); assay: Binding affinity to DYRK1A in human U251 […] preincubated for 1 hr followed by incubation at 54 degreeC for 3 mins by isothermal dose-response fingerprint assay
# Outline: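 Isothermal dose-response fingerprint: intact U251 cells were treated for 1 h across 0–20 µM, then heated at 54 °C. The soluble fraction was extracted with aqueous buffer and DYRK1A was detected by Western blot. Results are mean ± SEM of 2 independent experiments.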
# A 172 [12] = assay: Antiinvasive activity in human A172 cells assessed as velocity of invasion at 5 uM measured up to 20 hrs by matrigel assay (reference value: 2659 to 3047 micrometer/hr); format: functional
# [13] = molecular target: T1, Dual specificity tyrosine-phosphorylation-regulated kinase 2 (Homo sapiens) (UniProt Q92630); assay: Stabilization of DYRK2 in human U251 cell lysate at 10 uM preincubated for 1 hr followed by incubation at 40 to 70 degreeC for 3 mins by cellular thermal shift assay
# T1 sequence (whole entry): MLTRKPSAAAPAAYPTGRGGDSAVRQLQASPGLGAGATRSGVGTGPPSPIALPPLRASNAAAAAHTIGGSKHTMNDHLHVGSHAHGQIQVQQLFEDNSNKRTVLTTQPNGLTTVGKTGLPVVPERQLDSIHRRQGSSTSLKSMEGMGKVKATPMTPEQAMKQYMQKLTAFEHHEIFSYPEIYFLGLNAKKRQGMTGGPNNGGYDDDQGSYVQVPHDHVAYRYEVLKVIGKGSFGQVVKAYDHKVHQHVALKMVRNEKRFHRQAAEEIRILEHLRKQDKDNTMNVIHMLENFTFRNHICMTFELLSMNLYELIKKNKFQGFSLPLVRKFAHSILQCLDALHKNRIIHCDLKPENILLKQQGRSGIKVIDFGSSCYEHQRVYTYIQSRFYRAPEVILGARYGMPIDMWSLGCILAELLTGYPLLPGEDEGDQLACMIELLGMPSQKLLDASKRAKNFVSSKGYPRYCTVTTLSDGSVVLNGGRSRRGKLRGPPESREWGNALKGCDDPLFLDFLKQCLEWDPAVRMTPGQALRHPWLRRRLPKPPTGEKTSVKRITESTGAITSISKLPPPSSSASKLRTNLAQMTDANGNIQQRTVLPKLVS
# U-251 [14] = assay: Antimigratory activity in human U251 cells assessed as velocity of migration at 1 uM measured up to 20 hrs by wound scratch assay (reference value: 2159 to 2653 micrometer/hr); format: functional; outline: as §1
# A 172 [15] = assay: Cytotoxicity against human A172 cells assessed as reduction in cell viability after 3 days by Alamar blue assay; format: functional, cell-based; conditions: A 172, 72 h
# U-251 [16] = assay: Antimigratory activity in human U251 cells assessed as velocity of migration at 5 uM measured up to 20 hrs by wound scratch assay (reference value: 2159 to 2653 micrometer/hr); format: functional; outline: as §1
smiles,measurement,setting,value
Nc1ccc(-c2cnc3[nH]cc(-c4ccc(O)cc4)c3c2)cc1,Activity,[1],118 um/hr
same,inhibition,U-251 [2],Dose-dependent effect
same,inhibition at 5 µM,[3],> 75%
same,EC50,U-251 [4],1600 to 4600 nM
same,EC50,U-251 [5],180 nM
same,Activity,[6],inactive
same,Activity,U-251 [7],1139 um/hr
same,Activity,A 172 [8],728 um/hr
same,EC50,[9],3200 nM
same,Activity,A 172 [10],714 um/hr
same,IC50,[11],711 nM
same,Activity,A 172 [12],1538 um/hr
same,Activity,[13],Active
same,Activity,U-251 [14],1247 um/hr
same,EC50,A 172 [15],1600 to 4600 nM
same,Activity,U-251 [16],127 um/hr
